Assay results published in ChEMBL document CHEMBL1126593, “Inactivation of monoamine oxidase B by analogues of the anticonvulsant agent milacemide (2-(n-pentylamino)acetamide)” (J Med Chem, 1993).

What was measured:
[1] = biological target: T1, Amine oxidase [flavin-containing] B (Bos taurus, UniProt P56560); assay: Kinetic constant (KI) was calculated by inhibition of monoamino oxidase B (MAO B)
T1 sequence (P56560 whole entry): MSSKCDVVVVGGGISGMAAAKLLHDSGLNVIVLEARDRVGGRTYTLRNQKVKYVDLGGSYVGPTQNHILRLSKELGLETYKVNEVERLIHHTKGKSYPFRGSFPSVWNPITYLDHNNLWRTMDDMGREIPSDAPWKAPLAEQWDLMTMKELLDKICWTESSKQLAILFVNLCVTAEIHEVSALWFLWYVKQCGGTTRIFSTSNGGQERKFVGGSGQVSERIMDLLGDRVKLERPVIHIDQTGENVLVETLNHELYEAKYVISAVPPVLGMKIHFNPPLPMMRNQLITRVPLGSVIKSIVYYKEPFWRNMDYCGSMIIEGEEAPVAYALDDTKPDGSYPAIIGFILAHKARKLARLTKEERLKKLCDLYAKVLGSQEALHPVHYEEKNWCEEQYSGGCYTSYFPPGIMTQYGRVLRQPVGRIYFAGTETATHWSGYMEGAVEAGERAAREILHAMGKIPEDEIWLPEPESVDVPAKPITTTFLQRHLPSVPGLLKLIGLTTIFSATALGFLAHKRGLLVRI
Outline: (§1)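 Bovine liver MAO B (isolated by published method), 25 °C, 100 mM Tris-HCl pH 9.00. Enzyme incubated with several inactivator concentrations; aliquots withdrawn periodically and residual activity read by benzylamine oxidation (OD change at 250 nm). Irreversibility tested by 24 h dialysis against Tris-HCl pH 9.0.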

[2] = Ratio is Kinetic constant (Kcat) / Inactivation constant (Kinact) of the MAO B
Outline: (§2)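 Turnover from H2O2 release: bovine MAO B with amine at several concentrations in 100 mM Tris-HCl pH 9.00, 25 °C, 90 s (1–2 min for some); leuco crystal violet/horseradish peroxidase in acetate pH 4.5 added, A596 converted via extinction coefficient. Km and kcat from Hanes plots; ratio is kcat over kinact from time-dependent inactivation.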

[3] = biological target: T1, Amine oxidase [flavin-containing] B; assay: Kinetic constant was calculated by inhibition of monoamino oxidase B (MAO B); outline: as §1
[4] = Ratio of Kinetic constant (Kcat) / Inactivation constant (Kinact) of the MAO B; Inactive; outline: as §2
[5] = biological target: T1, Amine oxidase [flavin-containing] B; assay: Kinetic constant was calculated by inhibition of monoamino oxidase B (MAO B); Inactive; outline: as §1
[6] = biological target: T1, Amine oxidase [flavin-containing] B; assay: Kinetic constant (KI) was calculated by inhibition of monoamino oxidase B (MAO B); Inactive; outline: as §1
[7] = Ratio of Kinetic constant (Kcat) / Inactivation constant (Kinact) of the MAO B
Outline: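 Bovine MAO B. For kcat, the enzyme was incubated for 1–2 min at 25 °C with several substrate concentrations in 100 mM Tris-HCl, pH 9.00. H2O2 was read as A596 after leuco crystal violet, peroxidase and pH 4.5 acetate were added, and kcat was taken from Hanes plots. For kinact, enzyme was incubated with varied inactivator concentrations (Tris-HCl, pH 9.00, 25 °C), and aliquots were assayed periodically.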

Ki [1] | Ratio [2] | Ki [3] | Ratio [4] | Ki [5] | Ki [6] | Ratio [7] | Structure (SMILES)
5.79 mM | 9091 | 4.94 mM |  |  |  |  | CCCCCNCCC#N
 |  |  | Not Active | Not Active | Not Active |  | CCCCCNCC(=O)O
14 mM | 3394 | 4.94 mM |  |  |  |  | CCCCCNCC#N
14.2 mM |  | 2 mM |  |  |  | 4435 | CCCCCNCC(=O)OCC
0.94 mM |  | 1.08 mM |  |  |  | 26289 | CCCCCNCC(N)=O [MILACEMIDE]
